Shown is part of a subset that was picked to be rich in hits.
T cruzi inh: inhibitors of intracellular T. cruzi growth, primary screen, luminescence, NIH3T3 host cells | T. cruzi beta-gal in NIH3T3, 90 h | inhibition, % (no concentration beside the values) | actives 1.4% (n = 300,000);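 active means mean inhibition across valid replicates above about 55%, limit read from the data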;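 further: signal also drops with host cell toxicity which is not excluded here; higher percent means less beta-gal luminescence so fewer parasites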
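Material: NIH/3T3 host cells with β-galactosidase reporter T. cruzi; Input: 5,000 host fibroblasts per well; Medium: DMEM, 2% fetal bovine serum; Compound: 50 nL DMSO compound solution per well; Schedule: 3 h host attachment, then at least 90 h co-culture; Detection: luminescent β-galactosidase signal after 60 min lysis.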
Redox H2O2 prof: compounds producing H2O2 with reducing agent – biochemical, NIH compound library profiling, artefact control for MLSCN library redox annotation, primary screen; DTT-dependent redox cycling H2O2, phenol red/HRP absorbance; 100% = 100 µM peroxide control, 0% = buffer; activation, % at 10 µM; actives 0.03% (n = 200,000); AID 878, 2007;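 active means activation of at least 50% relative to the plate's high and low controls in the primary single-dose screen; inactive means activation below 50%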;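 further: compound incubated with DTT at 0.8 mM final as the reducing agent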
L major viab: Leishmania major promastigote growth inhibition, primary screen | Leishmania major promastigotes, resazurin fluorescence viability | AID 1063, 2008 | inhibition, % at 10 µM | actives 9% (n = 200,000); in the data active means inhibition above about 50%;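 further: promastigotes grown with compound for 44 hours at 28 °C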
Hep lipid drop: inhibitors of hepatocyte lipid droplet formation, primary screen, imaging, high-throughput imaging, BODIPY stain; AML12 mouse hepatocytes, oleate lipid droplets; inhibition, % at 6.5 µM; actives 0.4% (n = 240,000); AID 1656, 2009;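 active means lipid droplet intensity inhibited by at least 50%, with more than 500 cells counted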
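Test system: AML12 mouse liver cells; schedule: overnight exposure; technique: high-content imaging of BODIPY-stained droplets and DAPI nuclei; read-out: % inhibition of corrected integrated BODIPY droplet signal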
MPTP block: mitochondrial permeability transition pore inhibitors, primary screen, biochemical, isolated mouse mitochondria, absorbance; AID 602449, 2012; inhibition, % at 10 µM; actives 1.4% (n = 360,000); Ca2+ swelling absorbance, 30 min;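 active means inhibition of 50% or more, scaled per plate between neutral and stimulator controls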
Of the large screens only hits and unclear results are named; the others gave an inactive call.

COc1ccc(NC(=O)C/C(C)=N/NC(=O)c2cccs2)c([N+](=O)[O-])c1	none (no result: Redox H2O2 prof, L major viab)
CCC(Sc1nc2cc3c(cc2c(=O)n1Cc1ccco1)OCO3)C(=O)Nc1cccc(OC)c1 (configuration not stated)	L major viab 96 (no result: Hep lipid drop)
COc1ccc(NS(=O)(=O)c2cc(N/C(=N\S(=O)(=O)c3ccccc3)c3ccc(F)cc3)ccc2Cl)cc1	L major viab 76.3
O=[N+]([O-])c1ccc(-c2cnc(SCc3ccccc3Cl)[nH]2)cc1	none (no result: Hep lipid drop)
Cc1ccc(NC(=O)Cc2ccccc2F)cc1S(=O)(=O)N1CCCCCC1	none (no result: T cruzi inh, Redox H2O2 prof, L major viab, Hep lipid drop)
O=C(CCNS(=O)(=O)c1ccc2nsnc2c1)N1CCN(c2ccncc2)CC1	none (no result: T cruzi inh, Redox H2O2 prof, L major viab, Hep lipid drop)
CCCNC(=O)c1ccc(N2CCC3(CC2)CC(c2cccc(Br)c2)=NO3)c(NC(=O)c2ccccc2)c1	T cruzi inh 57 (no result: Redox H2O2 prof, L major viab, Hep lipid drop)
CN(Cc1ccccc1)C1=CC(=[N+]2CCCCC2)CC(C)(C)C1	T cruzi inh 70 (no result: Redox H2O2 prof, L major viab)
CCSc1nnc(NC(=O)c2ccccn2)s1	L major viab 98
COc1ccc(S(=O)(=O)N(C)C)cc1NCC(=O)Nc1ccc(Br)cc1F	L major viab 57
COc1ccc(-c2nnc(SCc3nnc(-c4ccc(Cl)cc4)o3)n2-c2ccccc2)cc1	L major viab 89
COc1ccc(OC)c(-n2c(SCC(=O)NCc3ccco3)nnc2-c2c[nH]c3ccccc23)c1	L major viab 96 (no result: Hep lipid drop)
CCOc1ncc(S(=O)(=O)N2CCN(CC)CC2)cc1C(=O)O	none (no result: Redox H2O2 prof, L major viab)
C=CCn1c(-c2ccc(OC)cc2)nc2ccccc21	L major viab 96.3 (no result: T cruzi inh)
CCOc1cc(CNCCCN2CCOCC2)ccc1OCC(=O)NC(C)(C)C	T cruzi inh 63
COCc1ccc(CN2CCCC(CO)(Cc3ccccc3C)C2)o1 (configuration not stated)	none
O=[N+]([O-])c1ccc(/C=N/NS(=O)(=O)c2ccc(Cl)cc2)o1	L major viab 53.4 (no result: T cruzi inh)
Cc1cc(C)c(C)c(S(=O)(=O)N2CCN(CC(=O)c3c(N)n(Cc4ccccc4)c(=O)n(C)c3=O)CC2)c1C	L major viab 99.3
CSC(=CC(=O)c1ccccc1)SC	L major viab 85.3 (no result: Hep lipid drop)
CC1C(=O)OC2C1CCC1(C)C3(C)C(=O)C=CC213 (configuration not stated)	none (no result: T cruzi inh, Redox H2O2 prof, L major viab, Hep lipid drop)
CCSc1ccc2cc(OC)ccc2[n+]1CC	T cruzi inh 55, L major viab 84
COc1cc(CN2CCCC(C(=O)Nc3cccc(-n4cccn4)c3)C2)ccc1F (configuration not stated)	T cruzi inh 61 (no result: Redox H2O2 prof, L major viab)
Cc1cccc(N2C(=O)/C(=C/c3cccnc3)SC2=S)c1	none (no result: Redox H2O2 prof, L major viab)
CCOC(=O)c1cc(=O)cc(C(=O)OCC)o1	L major viab 95 (no result: Hep lipid drop)
CCc1ccccc1NC(=O)CSc1nc2n[nH]c(C)c2c(=N)n1-c1ccc(OC)cc1	none (no result: T cruzi inh)
COc1ccc(CCNC(=O)COc2ccc(N(C)S(=O)(=O)c3ccc(Cl)cc3)cc2)cc1	L major viab 97
O=C(/C=C/c1ccccc1)c1ccc2c(c1)OCO2	none (no result: Redox H2O2 prof, L major viab)
Cc1cc(C)c(N(C(=O)CN2C(=O)c3ccccc3S2(=O)=O)C(C(=O)NCC2CCCO2)c2ccc(F)cc2)c(C)c1 (configuration not stated)	L major viab 69.2
CC1CCN(CCOCCOc2ccccc2Br)CC1	L major viab 82.2
COc1ccccc1NS(=O)(=O)c1cccc(-n2c(O)c(C=Nc3ccccc3C(=O)O)c3ccccc3c2=O)c1	Hep lipid drop 52 (no result: Redox H2O2 prof, L major viab)
COc1ccc(C2NCCc3c2[nH]c2ccccc32)cc1CN1CCc2cc(OC)c(OC)cc2C1C (configuration not stated)	T cruzi inh 61.2 (no result: Redox H2O2 prof, L major viab)
CCOC(=O)C1(CCOc2ccccc2)CCN(Cc2ccc(O)cc2)CC1	none (no result: Redox H2O2 prof, L major viab)
Cc1ccc(NC2CCCN(C(=O)Cc3nonc3C)C2)cc1C (configuration not stated)	none (no result: Redox H2O2 prof, L major viab)
c1ccc(-c2nnc(CSc3ccc4c(c3)OCCO4)o2)cc1	none
COc1ccc(CC(=O)Nc2ccc(-c3csc(C)n3)cc2)cc1	none
Cc1cccc(CSc2nc3ccccc3c(=O)n2C)c1	none (no result: T cruzi inh, Redox H2O2 prof, L major viab, Hep lipid drop)
COc1ccc2c(c1)sc(=N)n2C	T cruzi inh 72, L major viab 101
CCn1c(CNc2cccc(C(F)(F)F)c2)n[nH]c1=S	none
CCCOc1ccc(CCC(=O)N/N=C/c2ccc([N+](=O)[O-])o2)cc1	none (no result: Redox H2O2 prof, L major viab)
CCCCNC(=S)N(C)/N=C/c1ccc(OCc2ccc(C(=O)OC)cc2)c(OC)c1	none
COc1ccc(NC(=S)N(CCCN2CCCC(C)C2)Cc2cccs2)cc1 (configuration not stated)	L major viab 95
c1nc(SSc2ncnc3nc[nH]c23)c2[nH]cnc2n1	none (no result: T cruzi inh, Redox H2O2 prof, L major viab, Hep lipid drop)
CCCCn1c(N)c(N(CC(C)C)C(=O)CC2CCCCC2)c(=O)[nH]c1=O	none (no result: Redox H2O2 prof, L major viab, Hep lipid drop)
CCOc1ccc(NC(=S)N(CCc2ccncc2)C(C)C)cc1	none
Cc1cc(C)nc(Sc2nc(C)nc3c2oc2ccccc23)n1	L major viab 72 (no result: Hep lipid drop)
CC[n+]1c(/C=C(\C)SC)sc2ccccc21	L major viab 65.0 (no result: Hep lipid drop)
CC(C(=O)Nc1ccc(F)c(F)c1F)N(C)CC(=O)Nc1ccccc1Br (configuration not stated)	T cruzi inh 102
CCCC(=O)N1CCN(c2ccc(NC(=O)c3ccc(OCC)c([N+](=O)[O-])c3)cc2)CC1	none (no result: Hep lipid drop)
COc1ccc(C(=O)NCC(c2cccnc2)N2CCN(c3ccc(F)cc3)CC2)cc1OC (configuration not stated)	L major viab 97 (no result: T cruzi inh)
CCCNc1nc(Nc2ccc(C)cc2)nc(N2CCCC2)n1	L major viab 89.0
Cc1nn(Cc2ccccc2)c2c1C(c1ccc(Cl)cc1)C(C#N)=C(N)O2 (configuration not stated)	L major viab 85
COc1cccc(CN(C)CC2CCCN(CCc3ccccc3C)C2)c1 (configuration not stated)	T cruzi inh 55 (no result: Redox H2O2 prof, L major viab)
COc1ccc(-c2c[n+](CC(=O)N3c4ccccc4Sc4ccccc43)c3n2CCC3)cc1	T cruzi inh 57 (no result: Redox H2O2 prof, L major viab, Hep lipid drop)
O=C1NC(=O)/C(=C\c2ccc(Br)o2)S1	T cruzi inh 68.6 (no result: Redox H2O2 prof, L major viab)
Cc1[nH]c(=O)c(C(=O)/C=C/c2ccccc2F)c2c1CCCC2	T cruzi inh inconclusive, L major viab 100 (no result: Hep lipid drop)
COc1ccc(C2=CC(=O)C[C@H](c3ccc(F)cc3)C2)c(OC)c1	none (no result: T cruzi inh, Redox H2O2 prof, L major viab, Hep lipid drop)
Cc1ccc(NC(=O)c2ncn(CCCN3CCN(Cc4cccc5ccccc45)CC3)n2)cc1C	none (no result: T cruzi inh, Redox H2O2 prof, L major viab, Hep lipid drop)

From PubChem
